Measured values taken from ChEMBL document CHEMBL5678815 (Clin Cancer Res, 2017).
The source made the active and inactive calls. The rule behind the calls is not given here.

Tests used:
[1] = biological target: RAC-beta serine/threonine-protein kinase (Homo sapiens) (UniProt P31751); assay: Inhibition of human AKT2 assessed as remaining activity at 1 uM by ATP-competition binding assay relative to control
Method in brief: (§1)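 KINOMEscan ATP-site-dependent competition binding panel of 395 human kinases, with compound tested at 1 μM. Binding is reported as remaining signal relative to control.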

[2] = biological target: Calcium/calmodulin-dependent protein kinase type 1D (Homo sapiens) (UniProt Q8IU85); assay: Inhibition of human CAMK1D assessed as remaining activity at 1 uM by ATP-competition binding assay relative to control; method in brief: as §1
[3] = biological target: Tyrosine-protein kinase CSK (Homo sapiens) (UniProt P41240); assay: Inhibition of human CSK assessed as remaining activity at 1 uM by ATP-competition binding assay relative to control; method in brief: as §1
[4] = biological target: Casein kinase I isoform gamma-1 (Homo sapiens) (UniProt Q9HCP0); assay: Inhibition of human CSNK1G1 assessed as remaining activity at 1 uM by ATP-competition binding assay relative to control; method in brief: as §1
[5] = biological target: Casein kinase I isoform gamma-3 (Homo sapiens) (UniProt Q9Y6M4); assay: Inhibition of human CSNK1G3 assessed as remaining activity at 1 uM by ATP-competition binding assay relative to control; method in brief: as §1
[6] = biological target: Serine/threonine-protein kinase 17B (Homo sapiens) (UniProt O94768); assay: Inhibition of human DRAK2 assessed as remaining activity at 1 uM by ATP-competition binding assay relative to control; method in brief: as §1
[7] = biological target: Ephrin type-A receptor 8 (Homo sapiens) (UniProt P29322); assay: Inhibition of human EPHA8 assessed as remaining activity at 1 uM by ATP-competition binding assay relative to control
Method in brief: (§2)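 Single-point profiling at 1μM in an ATP-site-dependent competition binding assay across a panel of 395 human kinases, including mutant forms. The read-out is kinase binding signal in the presence of test agent, expressed as inhibition relative to the control signal. This screen assessed noncovalent binding interactions.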

[8] = biological target: Receptor tyrosine-protein kinase erbB-2 (Homo sapiens) (UniProt P04626); assay: Inhibition of human ERBB2 assessed as remaining activity at 1 uM by ATP-competition binding assay relative to control; method in brief: as §2
[9] = biological target: Serine/threonine-protein kinase/endoribonuclease IRE1 (Homo sapiens) (UniProt O75460); assay: Inhibition of human ERN1 assessed as remaining activity at 1 uM by ATP-competition binding assay relative to control; method in brief: as §2
[10] = biological target: Fibroblast growth factor receptor 3 (Homo sapiens) (UniProt P22607); assay: Inhibition of human FGFR3 assessed as remaining activity at 1 uM by ATP-competition binding assay relative to control; method in brief: as §2
[11] = biological target: LIM domain kinase 1 (Homo sapiens) (UniProt P53667); assay: Inhibition of human LIMK1 assessed as remaining activity at 1 uM by ATP-competition binding assay relative to control; method in brief: as §2
[12] = biological target: Serine/threonine-protein kinase MARK2 (Homo sapiens) (UniProt Q7KZI7); assay: Inhibition of human MARK2 assessed as remaining activity at 1 uM by ATP-competition binding assay relative to control; method in brief: as §2
[13] = biological target: Serine/threonine-protein kinase 3 (Homo sapiens) (UniProt Q13188); assay: Inhibition of human MST2 assessed as remaining activity at 1 uM by ATP-competition binding assay relative to control; method in brief: as §2
[14] = biological target: Mitogen-activated protein kinase 14 (Homo sapiens) (UniProt Q16539); assay: Inhibition of human P38alpha assessed as remaining activity at 1 uM by ATP-competition binding assay relative to control; method in brief: as §2
[15] = biological target: Serine/threonine-protein kinase PAK 1 (Homo sapiens) (UniProt Q13153); assay: Inhibition of human PAK1 assessed as remaining activity at 1 uM by ATP-competition binding assay relative to control; method in brief: as §2
[16] = biological target: Serine/threonine-protein kinase PAK 4 (Homo sapiens) (UniProt O96013); assay: Inhibition of human PAK4 assessed as remaining activity at 1 uM by ATP-competition binding assay relative to control; method in brief: as §2
[17] = biological target: Cyclin-dependent kinase 16 (Homo sapiens) (UniProt Q00536); assay: Inhibition of human PCTK1 assessed as remaining activity at 1 uM by ATP-competition binding assay relative to control; method in brief: as §2
[18] = biological target: 3-phosphoinositide-dependent protein kinase 1 (Homo sapiens) (UniProt O15530); assay: Inhibition of human PDPK1 assessed as remaining activity at 1 uM by ATP-competition binding assay relative to control; method in brief: as §2
[19] = biological target: Serine/threonine-protein kinase pim-1 (Homo sapiens) (UniProt P11309); assay: Inhibition of human PIM1 assessed as remaining activity at 1 uM by ATP-competition binding assay relative to control; method in brief: as §2
[20] = biological target: RAF proto-oncogene serine/threonine-protein kinase (Homo sapiens) (UniProt P04049); assay: Inhibition of human RAF1 assessed as remaining activity at 1 uM by ATP-competition binding assay relative to control
Method in brief: (§3)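 Single-concentration (1 μM) screen in an ATP-site-dependent competition binding assay (KINOMEscan, outsourced) covering 395 human kinases, mutants included. Non-covalent binding was read as the remaining signal relative to the control signal.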

[21] = biological target: SRSF protein kinase 3 (Homo sapiens) (UniProt Q9UPE1); assay: Inhibition of human SRPK3 assessed as remaining activity at 1 uM by ATP-competition binding assay relative to control; method in brief: as §3
[22] = biological target: Dual specificity testis-specific protein kinase 1 (Homo sapiens) (UniProt Q15569); assay: Inhibition of human TESK1 assessed as remaining activity at 1 uM by ATP-competition binding assay relative to control; method in brief: as §3
[23] = biological target: Activated CDC42 kinase 1 (Homo sapiens) (UniProt Q07912); assay: Inhibition of human TNK2 assessed as remaining activity at 1 uM by ATP-competition binding assay relative to control; method in brief: as §3
[24] = biological target: Serine/threonine-protein kinase TNNI3K (Homo sapiens) (UniProt Q59H18); assay: Inhibition of human TNNI3K assessed as remaining activity at 1 uM by ATP-competition binding assay relative to control; method in brief: as §3
[25] = biological target: Tyrosine-protein kinase TXK (Homo sapiens) (UniProt P42681); assay: Inhibition of human TXK assessed as remaining activity at 1 uM by ATP-competition binding assay relative to control; method in brief: as §3
[26] = biological target: Tyrosine-protein kinase Tec (Homo sapiens) (UniProt P42680); assay: Inhibition of human TEC at < 100 nM by ATP-Competition Binding Assay
[27] = Antileukemic activity against human CLL mononuclear cells xenografted NSG mouse assessed as inhibition in cell proliferation measuring by Ki67 expression level at 0.3 to 0.16 mg/ml preadministered with compound via drinking water and measured after 3 weeks by flow cytometry analysis relative to control; type: functional; conditions: dose 0.3-0.16 mg/ml, at 0.16 to 0.3 mg/mL
Method in brief: (§4)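 Primary CLL patient mononuclear cells (1 × 10^8 per mouse) engrafted into NSG mice on day 0 after busulfan priming on day −1. Vehicle or drug was given in drinking water from day −1. Mice were killed 3 weeks after engraftment; spleens homogenized, filtered and RBC-lysed; whole blood collected. Six patients, 2–5 mice per patient; paired t-test per patient.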

CLL mononuclear cell = assay: Antileukemic activity against human CLL mononuclear cells xenografted NSG mouse assessed as reduction in splenic tumor burden at 0.3 mg/ml preadministered with compound via drinking water and measured after 3 weeks by flow cytometry analysis; type: functional, cell-based; method in brief: as §4

## CC#CC(=O)N1CCC[C@H]1c1nc(-c2ccc(C(=O)Nc3ccccn3)cc2)c2c(N)nccn12 [ACALABRUTINIB]
[1]
  Activity: 100%
[2]
  Activity: 98%
[3]
  Activity: 86%
[4]
  Activity: 78%
[5]
  Activity: 100%
[6]
  Activity: 88%
[7]
  Activity: 91%
[8]
  Activity: 2.1%
[9]
  Activity: 85%
[10]
  Activity: 87%
[11]
  Activity: 13%
[12]
  Activity: 59%
[13]
  Activity: 65%
[14]
  Activity: 84%
[15]
  Activity: 87%
[16]
  Activity: 88%
[17]
  Activity: 100%
[18]
  Activity: 67%
[19]
  Activity: 84%
[20]
  Activity: 77%
[21]
  Activity: 93%
[22]
  Activity: 83%
[23]
  Activity: 93%
[24]
  Activity: 38%
[25]
  Activity: 24%
[26]
  inhibition: Active
[27]
  inhibition (INH): 50%
CLL mononuclear cell
  Activity: Active
